ChEMBL document CHEMBL4052588, “Design of a Biased Potent Small Molecule Inhibitor of the Bromodomain and PHD Finger-Containing (BRPF) Proteins Suitable for Cellular and in Vivo Studies” (J Med Chem, 2017)
pIC50: −log10 of the molar value.

Columns and labels:
CREB-binding protein = CREB-binding protein (Homo sapiens, UniProt Q92793); assay: Inhibition of human CREBBP expressed in Escherichia coli BL21 after 1 hr by BROMOscan assay
[1] = target: T1, Bromodomain and PHD finger-containing protein 3 (Homo sapiens, UniProt Q9ULD4); assay: Inhibition of human His tagged BRPF3 incubated for 30 mins followed by addition of biotinylated peptide and further incubation for 30 mins measured by AlphaScreen assay
T1 sequence (Q9ULD4 whole entry): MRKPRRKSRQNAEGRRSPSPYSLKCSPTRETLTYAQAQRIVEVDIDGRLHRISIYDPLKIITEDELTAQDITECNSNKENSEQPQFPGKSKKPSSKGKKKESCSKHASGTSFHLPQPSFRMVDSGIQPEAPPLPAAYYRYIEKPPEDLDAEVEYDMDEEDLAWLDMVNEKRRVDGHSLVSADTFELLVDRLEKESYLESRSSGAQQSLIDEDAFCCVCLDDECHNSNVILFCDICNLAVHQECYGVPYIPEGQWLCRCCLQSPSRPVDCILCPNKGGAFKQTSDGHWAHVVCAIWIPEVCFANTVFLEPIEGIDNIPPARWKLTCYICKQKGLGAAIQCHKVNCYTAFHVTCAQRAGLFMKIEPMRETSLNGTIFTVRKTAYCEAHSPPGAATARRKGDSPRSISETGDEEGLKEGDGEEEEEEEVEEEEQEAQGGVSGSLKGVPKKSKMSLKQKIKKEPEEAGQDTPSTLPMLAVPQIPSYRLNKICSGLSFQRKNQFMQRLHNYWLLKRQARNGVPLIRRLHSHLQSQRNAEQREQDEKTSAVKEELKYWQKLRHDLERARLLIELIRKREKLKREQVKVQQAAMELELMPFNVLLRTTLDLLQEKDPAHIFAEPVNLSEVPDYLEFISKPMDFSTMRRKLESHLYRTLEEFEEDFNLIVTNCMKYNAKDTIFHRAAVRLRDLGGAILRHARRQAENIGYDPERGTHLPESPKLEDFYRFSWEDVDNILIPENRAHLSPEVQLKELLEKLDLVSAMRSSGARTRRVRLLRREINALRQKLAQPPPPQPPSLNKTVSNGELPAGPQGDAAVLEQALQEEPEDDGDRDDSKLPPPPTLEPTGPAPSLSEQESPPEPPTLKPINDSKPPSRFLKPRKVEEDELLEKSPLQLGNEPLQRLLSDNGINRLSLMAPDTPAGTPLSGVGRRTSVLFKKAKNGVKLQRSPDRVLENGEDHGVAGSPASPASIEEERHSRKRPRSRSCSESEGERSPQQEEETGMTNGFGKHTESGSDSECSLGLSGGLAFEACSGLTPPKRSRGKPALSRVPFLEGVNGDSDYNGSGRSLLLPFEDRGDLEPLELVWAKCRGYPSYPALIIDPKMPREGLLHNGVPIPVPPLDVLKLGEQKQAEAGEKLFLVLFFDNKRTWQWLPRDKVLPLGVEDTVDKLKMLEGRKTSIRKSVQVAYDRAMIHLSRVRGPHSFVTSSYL
In short: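 AlphaScreen biochemical readout of bromodomain inhibition, giving an IC50. Compound series were made by serial dilution of a 100 mM DMSO stock. […] Differences under 2-fold are treated as not significant.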

[2] = Apparent permeability across apical side to basolateral side in human Caco2 cells at 10 uM after 2 hrs by LC-MS/MS analysis; assay type: ADME, cell-based; conditions: Caco-2
NOMO-1 = assay: Growth inhibition of human NOMO1 cells after 72 hrs; assay type: functional; conditions: NOMO-1, 72 h
NUGC-4 = assay: Growth inhibition of human NUGC4 cells after 72 hrs; assay type: functional; conditions: NUGC-4, 72 h
COLO 205 = assay: Growth inhibition of human COLO205 cells after 72 hrs; assay type: functional; conditions: COLO 205, 72 h
[3] = Growth inhibition of human OCUM1 cells after 72 hrs; assay type: functional; conditions: OCUM1, 72 h
LoVo = assay: Growth inhibition of human LoVo cells after 72 hrs; assay type: functional
CWR22R = assay: Growth inhibition of human 22Rv1 cells after 72 hrs; assay type: functional; conditions: 22Rv1, 72 h
[4] = Growth inhibition of human MOLP8 cells after 72 hrs; assay type: functional; conditions: MOLP-8, 72 h
SW948 = assay: Growth inhibition of human SW948 cells after 72 hrs; assay type: functional; conditions: SW948, 72 h
KG-1 = assay: Growth inhibition of human KG1 cells after 72 hrs; assay type: functional; conditions: KG-1, 72 h
[5] = Growth inhibition of human Panc 02.03 cells after 72 hrs; assay type: functional; conditions: Panc 02.03, 72 h
[6] = Growth inhibition of human SW403 cells after 72 hrs; assay type: functional; conditions: SW-403, 72 h
LS180 = assay: Growth inhibition of human LS180 cells after 72 hrs; assay type: functional; conditions: LS180, 72 h

Sequence of CREB-binding protein (Q92793 whole entry): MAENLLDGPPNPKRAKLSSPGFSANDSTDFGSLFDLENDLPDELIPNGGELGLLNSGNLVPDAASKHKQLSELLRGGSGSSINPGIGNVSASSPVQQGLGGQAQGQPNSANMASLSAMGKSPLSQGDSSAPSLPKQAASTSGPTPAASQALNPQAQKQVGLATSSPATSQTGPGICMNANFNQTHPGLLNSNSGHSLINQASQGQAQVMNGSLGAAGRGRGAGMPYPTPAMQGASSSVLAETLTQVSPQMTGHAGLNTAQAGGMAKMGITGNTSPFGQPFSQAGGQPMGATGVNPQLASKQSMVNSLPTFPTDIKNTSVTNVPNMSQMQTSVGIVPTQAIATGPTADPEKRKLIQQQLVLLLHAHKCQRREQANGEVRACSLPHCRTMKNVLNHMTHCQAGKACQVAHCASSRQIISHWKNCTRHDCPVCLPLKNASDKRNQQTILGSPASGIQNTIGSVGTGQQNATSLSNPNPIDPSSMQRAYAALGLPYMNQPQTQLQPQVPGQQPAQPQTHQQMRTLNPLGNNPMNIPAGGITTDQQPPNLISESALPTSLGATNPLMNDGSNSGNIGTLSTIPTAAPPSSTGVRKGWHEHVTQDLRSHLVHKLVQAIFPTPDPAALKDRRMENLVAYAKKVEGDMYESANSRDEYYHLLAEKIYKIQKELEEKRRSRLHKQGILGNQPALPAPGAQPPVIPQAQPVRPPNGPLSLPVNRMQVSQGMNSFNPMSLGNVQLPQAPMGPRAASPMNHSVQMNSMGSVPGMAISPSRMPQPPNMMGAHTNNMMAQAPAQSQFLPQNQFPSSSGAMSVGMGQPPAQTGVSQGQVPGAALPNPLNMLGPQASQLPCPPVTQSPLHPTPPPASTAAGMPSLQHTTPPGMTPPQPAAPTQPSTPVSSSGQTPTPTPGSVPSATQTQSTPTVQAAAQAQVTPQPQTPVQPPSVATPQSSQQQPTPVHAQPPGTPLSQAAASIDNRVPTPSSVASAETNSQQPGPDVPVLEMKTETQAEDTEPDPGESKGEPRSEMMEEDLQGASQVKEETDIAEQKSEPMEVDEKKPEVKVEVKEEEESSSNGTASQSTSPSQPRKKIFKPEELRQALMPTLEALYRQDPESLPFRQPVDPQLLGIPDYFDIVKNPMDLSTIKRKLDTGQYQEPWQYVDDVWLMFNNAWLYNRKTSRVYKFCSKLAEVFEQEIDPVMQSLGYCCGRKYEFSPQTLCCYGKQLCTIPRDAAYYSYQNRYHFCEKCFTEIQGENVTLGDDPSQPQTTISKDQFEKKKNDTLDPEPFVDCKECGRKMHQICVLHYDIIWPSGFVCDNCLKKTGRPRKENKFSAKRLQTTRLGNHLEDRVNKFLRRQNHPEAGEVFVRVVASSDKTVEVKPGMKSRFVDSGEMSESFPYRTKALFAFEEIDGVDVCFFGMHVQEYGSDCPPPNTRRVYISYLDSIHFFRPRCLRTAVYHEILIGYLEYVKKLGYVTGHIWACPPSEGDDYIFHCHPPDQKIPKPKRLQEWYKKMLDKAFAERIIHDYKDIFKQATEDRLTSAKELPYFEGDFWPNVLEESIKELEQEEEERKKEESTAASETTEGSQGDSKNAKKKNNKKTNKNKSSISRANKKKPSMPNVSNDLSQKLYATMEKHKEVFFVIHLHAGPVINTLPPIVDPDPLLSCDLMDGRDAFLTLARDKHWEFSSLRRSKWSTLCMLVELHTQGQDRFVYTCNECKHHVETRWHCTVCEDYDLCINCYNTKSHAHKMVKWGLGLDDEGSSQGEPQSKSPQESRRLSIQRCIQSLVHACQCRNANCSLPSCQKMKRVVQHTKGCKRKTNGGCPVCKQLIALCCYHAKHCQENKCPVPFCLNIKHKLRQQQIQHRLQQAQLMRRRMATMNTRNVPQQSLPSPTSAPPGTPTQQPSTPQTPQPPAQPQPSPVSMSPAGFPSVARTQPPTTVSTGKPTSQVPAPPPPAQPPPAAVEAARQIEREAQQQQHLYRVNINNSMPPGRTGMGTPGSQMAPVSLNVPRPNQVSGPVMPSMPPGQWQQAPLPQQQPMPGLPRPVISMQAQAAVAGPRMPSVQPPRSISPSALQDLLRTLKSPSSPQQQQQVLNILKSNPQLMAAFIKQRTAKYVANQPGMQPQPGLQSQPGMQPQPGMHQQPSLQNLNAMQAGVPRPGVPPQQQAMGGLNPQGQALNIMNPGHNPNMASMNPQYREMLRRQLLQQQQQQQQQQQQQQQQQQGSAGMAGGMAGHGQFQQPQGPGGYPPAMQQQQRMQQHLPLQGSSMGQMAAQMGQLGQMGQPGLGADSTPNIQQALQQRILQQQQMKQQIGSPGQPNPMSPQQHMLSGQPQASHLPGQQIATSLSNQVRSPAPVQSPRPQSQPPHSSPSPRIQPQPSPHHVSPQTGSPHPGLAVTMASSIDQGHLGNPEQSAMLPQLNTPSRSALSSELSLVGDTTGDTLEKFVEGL

CCc1cc2cc(NS(=O)(=O)c3ccc(C#N)cc3)ccc2n(CC)c1=O
pIC50 (CREB-binding protein): < 4.00

Cc1cc2cc(NS(=O)(=O)c3ccc(C#N)cc3)ccc2n(C)c1=O
pIC50 [1]: 5.70 | Papp A→B at 2 h, 10 µM [2]: 10 ×10⁻⁶ cm/s | GI50 (NOMO-1): 4.6 µM | GI50 (NUGC-4): 1 to 10 µM | GI50 (COLO 205): 1 to 10 µM | GI50 [3]: 1 to 10 µM | GI50 (LoVo): 1 to 10 µM | GI50 (CWR22R): 1 to 10 µM | GI50 [4]: 1 to 10 µM | GI50 (SW948): 1 to 10 µM | GI50 (KG-1): 7 µM | GI50 [5]: 1 to 10 µM | GI50 [6]: 1 to 10 µM | GI50 (LS180): 1 to 10 µM
